Reference: ChEMBL document CHEMBL1155396, “The synthesis and angiotensin converting enzyme (ACE) inhibitory activity of chalcones and their pyrazole derivatives” (Bioorg Med Chem Lett, 2010)

Key:
[1] = molecular target: T1, Angiotensin-converting enzyme (Oryctolagus cuniculus, UniProt P12822); experiment: (§1) Inhibition of ACE in rabbit lung assessed as decrease in dansylglycine concentration after 5 mins by HPLC analysis
T1 sequence (P12822 whole entry): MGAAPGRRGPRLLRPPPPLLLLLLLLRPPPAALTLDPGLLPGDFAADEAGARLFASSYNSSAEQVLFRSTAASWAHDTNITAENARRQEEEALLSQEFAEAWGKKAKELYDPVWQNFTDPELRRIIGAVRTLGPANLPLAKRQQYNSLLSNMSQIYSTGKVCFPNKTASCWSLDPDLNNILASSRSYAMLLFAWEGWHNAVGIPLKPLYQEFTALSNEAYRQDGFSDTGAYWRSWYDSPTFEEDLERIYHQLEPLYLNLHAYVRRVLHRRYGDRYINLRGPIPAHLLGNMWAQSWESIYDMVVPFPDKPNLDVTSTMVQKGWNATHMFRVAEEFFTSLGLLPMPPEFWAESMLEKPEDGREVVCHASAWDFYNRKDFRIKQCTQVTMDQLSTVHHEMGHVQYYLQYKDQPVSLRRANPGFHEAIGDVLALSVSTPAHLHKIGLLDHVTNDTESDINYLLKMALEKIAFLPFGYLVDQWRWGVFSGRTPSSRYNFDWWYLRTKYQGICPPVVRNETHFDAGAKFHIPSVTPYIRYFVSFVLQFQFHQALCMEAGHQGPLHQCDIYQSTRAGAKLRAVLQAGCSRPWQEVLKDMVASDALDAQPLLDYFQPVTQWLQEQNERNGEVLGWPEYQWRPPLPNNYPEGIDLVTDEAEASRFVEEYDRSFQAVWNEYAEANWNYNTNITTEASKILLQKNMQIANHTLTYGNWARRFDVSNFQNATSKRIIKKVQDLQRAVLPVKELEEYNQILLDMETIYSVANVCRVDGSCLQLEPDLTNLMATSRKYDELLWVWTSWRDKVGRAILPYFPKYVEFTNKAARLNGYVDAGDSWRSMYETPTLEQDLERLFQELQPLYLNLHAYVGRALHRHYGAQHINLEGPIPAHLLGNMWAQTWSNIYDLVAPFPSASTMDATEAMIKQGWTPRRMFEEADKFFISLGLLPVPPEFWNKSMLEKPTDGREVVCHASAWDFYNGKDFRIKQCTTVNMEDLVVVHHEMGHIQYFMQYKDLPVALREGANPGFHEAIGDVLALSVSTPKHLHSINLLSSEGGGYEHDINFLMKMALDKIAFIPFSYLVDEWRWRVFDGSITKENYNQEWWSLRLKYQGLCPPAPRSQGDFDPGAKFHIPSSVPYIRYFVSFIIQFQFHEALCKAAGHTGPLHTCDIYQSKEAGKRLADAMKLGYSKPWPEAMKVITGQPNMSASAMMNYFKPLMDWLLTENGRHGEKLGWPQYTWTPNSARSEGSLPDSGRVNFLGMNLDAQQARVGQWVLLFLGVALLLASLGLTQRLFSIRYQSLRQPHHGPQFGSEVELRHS
Method in brief: (§2)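 Rabbit lung ACE, pre-incubated 5 min at 37 °C with compound dissolved in HEPES assay buffer. Reaction started with substrate dansyltriglycine (7.86 mM) plus internal standard dansyl-L-glutamine (0.353 mM), both in the added combined solution. Incubation time was set from a calibration curve. Dansylglycine was quantified by reversed-phase HPLC with UV detection, using isocratic 10 mM NaH₂PO₄ (pH 7)/acetonitrile 88:12. Percent inhibition was taken versus control, with IC50 by nonlinear regression; means of three experiments.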

[2] = molecular target: T2, Angiotensin-converting enzyme (Oryctolagus cuniculus) (UniProt P12822); experiment: as §1; method in brief: as §2
T2 sequence (whole entry): T1 sequence (P12822 whole entry)

| SMILES | IC50 [1] | inhibition [2] |
| --- | --- | --- |
| COc1ccc(C2CC(c3cc(OC)c(OC)c(OC)c3)=NN2C)cc1 (centres undefined) | 435 µM | Dose-dependent effect |
| COc1ccc(C2CC(c3cc(OC)c(OC)c(OC)c3)=NN2C)cc1[N+](=O)[O-] (centres undefined) | – | Dose-dependent effect |
| COc1ccc(/C=C/C(=O)c2cc(OC)c(OC)c(OC)c2)cc1N | 219 µM | Dose-dependent effect |
| COc1ccc(/C=C/C(=O)c2cc(OC)c(OC)c(OC)c2)cc1O | 225 µM | Dose-dependent effect |
| COc1ccc(/C=C/C(=O)c2cc(OC)c(OC)c(OC)c2)cc1[N+](=O)[O-] | 516 µM | – |
| O=c1cc(-c2ccc(O)c(O)c2)oc2cc(O)cc(O)c12 [LUTEOLIN] | 290 µM | – |
| COc1ccc(C2CC(c3cc(OC)c(OC)c(OC)c3)=NN2C)cc1N (centres undefined) | 749 µM | – |
| COc1cc(C2CC(c3cc(OC)c(OC)c(OC)c3)=NN2C)ccc1O (centres undefined) | 674 µM | – |
| COc1cc(C2=NN(C)C(c3ccccc3)C2)cc(OC)c1OC (centres undefined) | 805 µM | – |
| O=c1c(O[C@@H]2O[C@H](CO)[C@H](O)[C@H](O)[C@H]2O)c(-c2ccc(O)cc2)oc2cc(O)cc(O)c12 [TRIFOLIN] | 260 µM | – |
| COc1cc(C(=O)/C=C/c2ccccc2)cc(OC)c1OC | 338 µM | Dose-dependent effect |
| O=c1cc(-c2ccc(O)cc2)oc2cc(O)cc(O)c12 [APIGENIN] | 280 µM | – |
| COc1cc(C(=O)/C=C/c2ccc([N+](=O)[O-])c(O)c2)cc(OC)c1OC | 552 µM | – |

Now from value to compound:

| IC50 [1] | inhibition [2] | SMILES |
| --- | --- | --- |
| 280 µM | – | O=c1cc(-c2ccc(O)c(O)c2)oc2cc(O[C@@H]3O[C@H](CO)[C@@H](O)[C@H](O)[C@H]3O)cc(O)c12 [GALUTEOLIN] |
| 574 µM | – | COc1ccc(/C=C/C(=O)c2cc(OC)c(OC)c(OC)c2)cc1 |
| 770 µM | – | COc1ccc(C2CC(c3cc(OC)c(OC)c(OC)c3)=NN2C)cc1F (centres undefined) |
| 570 µM | – | COc1ccc(/C=C/C(=O)c2cc(OC)c(OC)c(OC)c2)cc1F |
| 622 µM | – | COc1cccc(/C=C/C(=O)c2cc(OC)c(OC)c(OC)c2)c1 |
| 889 µM | – | COc1cccc(C2CC(c3cc(OC)c(OC)c(OC)c3)=NN2C)c1 (centres undefined) |
| 246 µM | Dose-dependent effect | COc1cc(/C=C/C(=O)c2cc(OC)c(OC)c(OC)c2)ccc1O |
| 599 µM | – | COc1cc([C-]2CC(c3ccc([N+](=O)[O-])c(O)c3)[N+](C)=N2)cc(OC)c1OC (centres undefined) |
| 200 µM | – | O=C(O)[C@H]1O[C@@H](Oc2c(-c3ccc(O)c(O)c3)oc3cc(O)cc(O)c3c2=O)[C@H](O)[C@@H](O)[C@@H]1O [QUERCETIN GLUCURONIDE] |
| 762 µM | – | COc1ccc(C2CC(c3cc(OC)c(OC)c(OC)c3)=NN2C)cc1O (centres undefined) |
| 213 µM | – | COc1ccc(C2C[C-](c3cc(OC)c(OC)c(OC)c3)N=[N+]2C)cc1[N+](=O)[O-] (centres undefined) |
